The values that follow come from ChEMBL document CHEMBL1121494, “Prostaglandins and congeners. 22. Synthesis of 11-substituted derivatives of 11-deoxyprostaglandins E1 and E2. Potential bronchodilators” (1980).

The subject of the assay is Cavia porcellus. Nature of the assay: Relative potency against bronchoconstrictions, induced by intravenous administration of histamine at doses […] in guinea pig. The assay is classed as functional. In outline:
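Anesthetized guinea pigs (intraperitoneal urethane), curarized with iv gallamine; modified Konzett-Rossler set-up. Bronchoconstriction provoked by iv histamine or serotonin at 5.6-22.5 μg/kg, doses giving a 20 to 50 cm water rise in tracheal pressure; 12 s iv injections repeated every 5 min. Test compounds given iv. Broncholytic activity scored in at least four animals per spasmogen per dose level, expressed as potency relative to l-PGE₂.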

In the case of `CCCCC[C@H](O)/C=C/[C@H]1C(SCC(C)O)CC(=O)[C@@H]1C/C=C\CCCC(=O)OC` (some centres undefined), the Relative potency came out at 2. As for `CCCCC[C@@H](O)/C=C/[C@H]1[C@H](SCCO)CC(=O)[C@@H]1C/C=C\CCCC(=O)OC`, the figure is 19; as for `CCCCC[C@H](O)/C=C/[C@H]1[C@@H](SCCO)CC(=O)[C@@H]1C/C=C\CCCC(=O)OC`, 10; as for `CCCCC[C@H](O)/C=C/[C@H]1C(SCC)CC(=O)[C@@H]1C/C=C\CCCC(=O)OC` (some centres undefined), 1. As for `CCCCC[C@H](O)/C=C/[C@H]1C(SCC(=O)O)CC(=O)[C@@H]1C/C=C\CCCC(=O)OC` (some centres undefined), the figure is 0.1. As for `CCCCC[C@H](O)/C=C/[C@H]1C(SCCCO)CC(=O)[C@@H]1C/C=C\CCCC(=O)OC` (some centres undefined), the figure is 0.8; as for `CCCCC[C@H](O)/C=C/[C@H]1C(SCCN(CC)CC)CC(=O)[C@@H]1C/C=C\CCCC(=O)OC` (some centres undefined), 22. Regarding `CCCCC[C@H](O)/C=C/[C@H]1C(SCCN(C)C)CC(=O)[C@@H]1C/C=C\CCCC(=O)OC` (some centres undefined), the Relative potency worked out at 14. As for `CCCCC[C@H](O)/C=C/[C@H]1C(SCCS)CC(=O)[C@@H]1C/C=C\CCCC(=O)OC` (some centres undefined), the figure is 0.4.

Compound `CCCCC[C@H](O)/C=C/[C@H]1C(Sc2cccc(O)c2)CC(=O)[C@@H]1C/C=C\CCCC(=O)OC` (some centres undefined) displayed a Relative potency of 0.2.

The compound `CCCCC[C@H](O)/C=C/[C@H]1C(SCCC)CC(=O)[C@@H]1C/C=C\CCCC(=O)OC` (some centres undefined) showed a Relative potency of under 0.2. Then `CCCCC[C@H](O)/C=C/[C@H]1C(SCC(=O)OCC)CC(=O)[C@@H]1C/C=C\CCCC(=O)OC` (some centres undefined), with 3; and `CCCCC[C@H](O)/C=C/C1CCC(=O)[C@@H]1C/C=C\CCCC(=O)O` (some centres undefined), with 92.

`CCCCC[C@H](O)/C=C/[C@H]1C(SCCO)CC(=O)[C@@H]1CCCCCCC(=O)O` (some centres undefined) registered a Relative potency of 104. As for `CCCCCC(O)CSC1CC(=O)[C@H](C/C=C\CCCC(=O)OC)[C@H]1/C=C/[C@H](O)CCCCC` (some centres undefined), the figure is under 0.2; as for `CCCCC[C@H](O)/C=C/[C@H]1C(SCCN)CC(=O)[C@@H]1C/C=C\CCCC(=O)OC` (some centres undefined), 0.3; as for `CCCCC[C@H](O)/C=C/[C@H]1C(SCCCS)CC(=O)[C@@H]1C/C=C\CCCC(=O)OC` (some centres undefined), 9.

For `CCCCC[C@H](O)/C=C/[C@H]1[C@H](SCCO)CC(=O)[C@@H]1C/C=C\CCCC(=O)O`, the Relative potency was found to be 55. Then `CCCCC[C@H](O)/C=C/[C@H]1C(SCC(O)CO)CC(=O)[C@@H]1C/C=C\CCCC(=O)OC` (some centres undefined), with 11; and `CCCCC[C@H](O)/C=C/[C@H]1[C@H](SCCO)CC(=O)[C@@H]1C/C=C\CCCC(=O)OC`, with 100; and `CCCCC(O)C/C=C/[C@H]1[C@H](SCCO)CC(=O)[C@@H]1CCCCCCC(=O)O` (mixture of isomers), with 24. As for `CCCCCC(C)(O)/C=C/[C@H]1[C@H](SCCO)CC(=O)[C@@H]1CCCCCCC(=O)O` (mixture of isomers), the figure is 16; as for `CCCCC(C)(O)C/C=C/[C@H]1[C@H](SCCO)CC(=O)[C@@H]1C/C=C\CCCC(=O)OC` (mixture of isomers), 109; as for `CCCCCC/C=C/[C@H]1[C@H](SCCO)CC(=O)[C@@H]1C/C=C\CCCC(=O)OC` (racemic), 14. As for `CCCCC[C@H](O)/C=C/[C@H]1[C@H](OCCO)CC(=O)[C@@H]1CCCCCCC(=O)O` (racemic), the figure is 14; as for `CCCCC[C@H](O)/C=C/[C@H]1[C@H](OCCO)CC(=O)[C@@H]1C/C=C\CCCC(=O)OC` (racemic), 3.

Regarding `CCCCC[C@H](O)/C=C/[C@H]1[C@H](SCCO)CC(=O)[C@@H]1C/C=C\CCCC(=O)OC` (racemic), the Relative potency was 30. Then `CCCCC[C@@H](O)/C=C/[C@H]1[C@@H](SCCO)CC(=O)[C@@H]1C/C=C\CCCC(=O)OC` (racemic), with 6; and `CCCCC[C@H](O)/C=C/[C@H]1[C@H](O)CC(=O)[C@@H]1C/C=C\CCCC(=O)O` [DINOPROSTONE], with 570.
